≈ marks a conversion by molar mass, not a printed value.
Legend:
[1] = tested on: Enterobacter cloacae; assay: Antibacterial activity against Enterobacter cloacae 846; format: functional
Outline: (§1)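 MIC by agar dilution on Nutrient Agar, following the NCCLS standard dilution method for aerobically growing bacteria.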

[2] = tested on: Enterobacter cloacae; assay: Antibacterial activity against Enterobacter cloacae SANK 72690; format: functional; outline: as §1
[3] = tested on: Escherichia coli; assay: Antibacterial activity against Escherichia coli SANK 70569 (NIHJ JC-2); format: functional; outline: as §1
[4] = tested on: Escherichia coli; assay: Antibacterial activity against Escherichia coli SANK 72290; format: functional; outline: as §1
[5] = tested on: Klebsiella pneumoniae; assay: Antibacterial activity against Klebsiella pneumoniae SANK 72490; format: functional; outline: as §1
[6] = tested on: Morganella morganii; assay: Antibacterial activity against Morganella morganii SANK 72990; format: functional; outline: as §1
[7] = tested on: Pseudomonas aeruginosa; assay: Antibacterial activity against Pseudomonas aeruginosa SANK 3719; format: functional; outline: as §1
[8] = tested on: Pseudomonas aeruginosa; assay: Antibacterial activity against Pseudomonas aeruginosa SANK 73090; format: functional; outline: as §1
[9] = tested on: Salmonella enteritidis; assay: Antibacterial activity against Salmonella enteritidis SANK 72390; format: functional, Salmonella enterica subsp. enterica serovar Enteritidis; conditions: Salmonella enterica; outline: as §1
[10] = tested on: Serratia marcescens; assay: Antibacterial activity against Serratia marcescens SANK 72790; format: functional; outline: as §1
[11] = tested on: Proteus vulgaris; assay: Antibacterial activity against Proteus vulgaris SANK 72890; format: functional; outline: as §1
[12] = tested on: Pseudomonas aeruginosa; assay: Antibacterial activity against Pseudomonas aeruginosa SANK 73190; format: functional; outline: as §1
[13] = tested on: Enterococcus faecalis; assay: Antibacterial activity against Enterococcus faecalis SANK 71990; format: functional; outline: as §1
[14] = tested on: Staphylococcus aureus; assay: Antibacterial activity against Staphylococcus aureus SANK 70668; format: functional; outline: as §1
[15] = tested on: Staphylococcus aureus; assay: Antibacterial activity against Staphylococcus aureus SANK 71790; format: functional; outline: as §1
[16] = tested on: Staphylococcus aureus; assay: Antibacterial activity against Staphylococcus aureus SANK 71890 (MRSA); format: functional; outline: as §1

SMILES | MIC [1] [µg/mL] | MIC [2] [µg/mL] | MIC [3] [µg/mL] | MIC [4] [µg/mL] | MIC [5] [µg/mL] | MIC [6] [µg/mL] | MIC [7] [µg/mL] | MIC [8] [µg/mL] | MIC [9] [µg/mL] | MIC [10] [µg/mL] | MIC [11] [µg/mL] | MIC [12] [µg/mL] | MIC [13] [µg/mL] | MIC [14] [µg/mL] | MIC [15] [µg/mL] | MIC [16] [µg/mL]
CCCCCC[C@H]1OC(=O)CNC(=O)[C@H]([C@H](C)O)NC(=O)[C@H](CO)NC(=O)[C@H]([C@H](C)CC)NC(=O)[C@H](CC(C)C)NC(=O)[C@@H]1C | 100 (≈ 156 µM) | > 100 | > 100 | > 100 | > 100 | > 100 | > 100 | > 100 | > 100 | > 100 | > 100 | > 100 |  |  |  | 
CCCCCC[C@H]1OC(=O)CNC(=O)[C@@H]([C@@H](C)O)NC(=O)[C@H](CO)NC(=O)[C@H]([C@H](C)CC)NC(=O)[C@H](CC(C)C)N(C)C(=O)[C@@H]1C | 100 (≈ 152 µM) | > 100 | > 100 | > 100 | > 100 | > 100 | > 100 | > 100 | > 100 | > 100 | > 100 | > 100 |  |  |  | 
CCCCCC[C@H]1OC(=O)CNC(=O)[C@@H]([C@@H](C)O)NC(=O)[C@H](CO)NC(=O)[C@H]([C@@H](C)CC)NC(=O)[C@H](CC(C)C)N(C)C(=O)[C@@H]1C | > 100 | > 100 | > 100 | > 100 | > 100 | > 100 | > 100 | > 100 | > 100 | > 100 | > 100 | > 100 |  |  |  | 
CCCCCC[C@H]1OC(=O)CNC(=O)[C@H](CC)NC(=O)[C@H](CO)NC(=O)[C@H]([C@H](C)CC)NC(=O)[C@H](CC(C)C)N(C)C(=O)[C@@H]1C | 12.5 (≈ 19.5 µM) | > 100 | 25 (≈ 39.1 µM) | 25 (≈ 39.1 µM) | 50 (≈ 78.1 µM) | > 100 | > 100 | > 100 | 100 (≈ 156 µM) | > 100 | > 100 | > 100 |  |  |  | 
CCCCCC[C@H]1OC(=O)CNC(=O)[C@@H]([C@H](C)OC)NC(=O)[C@H](CO)NC(=O)[C@H]([C@H](C)CC)NC(=O)[C@H](CC(C)C)N(C)C(=O)[C@@H]1C | 12.5 (≈ 18.7 µM) | 100 (≈ 149 µM) | 25 (≈ 37.3 µM) | 25 (≈ 37.3 µM) | 50 (≈ 74.6 µM) | > 100 | > 100 | > 100 | 50 (≈ 74.6 µM) | > 100 | > 100 | > 100 |  |  |  | 

These reach a lower MIC [1]. Values come first.

MIC [1] [µg/mL] | MIC [2] [µg/mL] | MIC [3] [µg/mL] | MIC [4] [µg/mL] | MIC [5] [µg/mL] | MIC [6] [µg/mL] | MIC [7] [µg/mL] | MIC [8] [µg/mL] | MIC [9] [µg/mL] | MIC [10] [µg/mL] | MIC [11] [µg/mL] | MIC [12] [µg/mL] | MIC [13] [µg/mL] | MIC [14] [µg/mL] | MIC [15] [µg/mL] | MIC [16] [µg/mL] | SMILES
1.56 (≈ 2.19 µM) | 3.13 (≈ 4.4 µM) | 1.56 (≈ 2.19 µM) | 1.56 (≈ 2.19 µM) | 1.56 (≈ 2.19 µM) | > 100 | > 100 | > 100 | 3.13 (≈ 4.4 µM) | 3.13 (≈ 4.4 µM) | > 100 | > 100 | 12.5 (≈ 17.6 µM) | 6.25 (≈ 8.78 µM) | 6.25 (≈ 8.78 µM) | 12.5 (≈ 17.6 µM) | CCCCCCCCCC[C@H]1OC(=O)CNC(=O)[C@H]([C@H](C)O)NC(=O)[C@H](CO)NC(=O)[C@H]([C@H](C)CC)NC(=O)[C@H](CC(C)C)N(C)C(=O)[C@@H]1C
1.56 (≈ 2.28 µM) | 12.5 (≈ 18.3 µM) | 3.13 (≈ 4.58 µM) | 3.13 (≈ 4.58 µM) | 3.13 (≈ 4.58 µM) | > 100 | > 100 | > 100 | 6.25 (≈ 9.14 µM) | 12.5 (≈ 18.3 µM) | > 100 | > 100 | 100 (≈ 146 µM) | 50 (≈ 73.1 µM) | 50 (≈ 73.1 µM) | 50 (≈ 73.1 µM) | CCCCCCCC[C@H]1OC(=O)CNC(=O)[C@H]([C@H](C)O)NC(=O)[C@H](CO)NC(=O)[C@H]([C@H](C)CC)NC(=O)[C@H](CC(C)C)N(C)C(=O)[C@@H]1C
6.25 (≈ 9.53 µM) | 50 (≈ 76.2 µM) | 12.5 (≈ 19.1 µM) | 12.5 (≈ 19.1 µM) | 25 (≈ 38.1 µM) | > 100 | > 100 | > 100 | 25 (≈ 38.1 µM) | 100 (≈ 152 µM) | > 100 | > 100 | > 100 | > 100 | > 100 | > 100 | CCCCCC[C@H]1OC(=O)CNC(=O)[C@H]([C@H](C)O)NC(=O)[C@H](CO)NC(=O)[C@H]([C@H](C)CC)NC(=O)[C@H](CC(C)C)N(C)C(=O)[C@@H]1C
6.25 (≈ 9.53 µM) | 50 (≈ 76.2 µM) | 12.5 (≈ 19.1 µM) | 12.5 (≈ 19.1 µM) | 25 (≈ 38.1 µM) | > 100 | > 100 | > 100 | 50 (≈ 76.2 µM) | > 100 | > 100 | > 100 |  |  |  |  | CCCCCC[C@H]1OC(=O)CNC(=O)[C@@H]([C@H](C)O)NC(=O)[C@H](CO)NC(=O)[C@H]([C@@H](C)CC)NC(=O)[C@H](CC(C)C)N(C)C(=O)[C@@H]1C

— ChEMBL document CHEMBL1145725, “Synthesis and antimicrobial activity of novel globomycin analogues” (2003)
